Source: PubChem (several laboratories)
Sampled rows, rich in hits. Any-hit rate of the full collection: about 2.4%.
H9c2 protect: modulators protecting cardiomyocytes from myocardial damage | H9c2 cardiomyocytes, H2O2 injury protection, ATPLite, 2 h | protection from H2O2 cell death, % at 20 µM | 360,000 compounds, 0.63% hits;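 active = compounds giving at least 50% protection of heart cells from peroxide-induced death in the single-dose screen, raw or plate-pattern-corrected value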
p-CIP stab down: compounds decreasing mouse p/CIP protein stability | F442A p/CIP-EGFP cells, EGFP fluorescence, 16 h | decrease of EGFP signal, % at 10 µM | 290,000 compounds, 0.01% hits | AID 1984;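 active = EGFP signal decrease of at least 30% at 10 µM or well 3 SD below plate mean, unless failing retest; inactive = the rest, including hits failing retest or dose response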
PP5 inh: blocks human protein phosphatase 5 activity; inhibition, % at 6.7 µM; AID 1987; purified PP5c, OMFP substrate fluorescence; 320,000 compounds, 0.18% hits;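 active = inhibition above the campaign's mean inhibition across all tested compounds plus 3 SD, cut at about 9.5% in these data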
Target sequence (P53041 whole entry, looked up): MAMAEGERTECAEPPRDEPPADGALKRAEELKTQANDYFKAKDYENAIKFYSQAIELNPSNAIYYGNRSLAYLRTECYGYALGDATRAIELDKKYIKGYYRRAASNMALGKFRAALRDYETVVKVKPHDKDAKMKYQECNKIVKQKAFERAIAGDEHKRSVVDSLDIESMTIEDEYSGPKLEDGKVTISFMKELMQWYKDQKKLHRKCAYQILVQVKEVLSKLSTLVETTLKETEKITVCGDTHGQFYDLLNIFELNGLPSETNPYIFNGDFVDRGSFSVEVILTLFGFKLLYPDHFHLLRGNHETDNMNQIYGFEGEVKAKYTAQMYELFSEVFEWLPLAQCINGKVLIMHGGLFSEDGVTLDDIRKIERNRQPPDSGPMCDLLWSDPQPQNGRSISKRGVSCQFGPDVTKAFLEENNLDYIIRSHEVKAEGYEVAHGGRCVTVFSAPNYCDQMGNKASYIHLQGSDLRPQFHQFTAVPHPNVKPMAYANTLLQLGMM
GASC-1 inh: inhibitors of human GASC-1 (JMJD2C) demethylase. Q9H3R0. GST-JMJD2C(1-420) H3K9me3 demethylation, DELFIA europium. inhibition, % at 2.35 µM. 330,000 compounds, 0.069% hits;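 active = more than half of a compound's replicate wells show inhibition beyond 50%, single wells judged on their own value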;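 also: signal counts dimethyl H3K9 product captured on neutravidin plate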
T cruzi repl: blocks replication of Trypanosoma cruzi. T. cruzi beta-gal in NIH3T3, luminescence, 90 h. inhibition, % (concentration not given with the values). 300,000 compounds, 1.4% hits. AID 1885;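 active = mean inhibition across valid replicates above about 55%, limit read from the data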;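 also: signal also drops with host cell toxicity which is not excluded here; higher percent means less beta-gal luminescence so fewer parasites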
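System: Mouse NIH/3T3 fibroblasts infected with β-gal-expressing T. cruzi Tulahuen C4 | Quantity: NIH/3T3 cells, 5,000 per well | Reagent: 5000 reporter trypomastigotes per well | Dosing: Compound pinned at 50 nL/well, DMSO | Schedule: 3 h host attachment, then at least 90 h co-culture | Detection: GalScreen luminescence, 60 min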
CTSL1 counter: counter-screen for PFM18AAP inhibitors: inhibitors of F. hepatica cathepsin L1; recombinant F. hepatica cathepsin L1, Z-Leu-Arg-MCA fluorescence; inhibition, % at 5.96 µM; 300,000 compounds, 0.49% hits;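 active = inhibition above the mean of all tested compounds plus 3 SD, set per screening campaign, cut at about 17% in these data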
A number is an active result; 0 = inactive; - = no result shown.

SMILES	H9c2 protect	p-CIP stab down	PP5 inh	GASC-1 inh	T cruzi repl	CTSL1 counter
O=C(O)C1C2CCC(O2)C1C(=O)NCc1ccc(Cl)cc1 (stereo not drawn)	0	0	48.5	0	0	0
COc1cccc(CNC(=O)C2CCN(S(=O)(=O)c3ccc4c(c3)CC(C)N4C(C)=O)CC2)c1 (stereo not drawn)	0	0	0	0	0	0
Cc1ccc(-c2nnc(SCC(=O)CC(=O)Nc3ccccc3)n2C)cc1	0	0	0	0	0	0
Cc1nc(N/C(N)=N/S(=O)(=O)c2ccc([N+](=O)[O-])cc2)nc2ccccc12	0	0	0	0	55.5	0
c1ccc(Cn2nnnc2C(c2cccnc2)N2CCN(c3ccccc3)CC2)cc1 (stereo not drawn)	0	0	0	0	81	0
O=C(O)CCC1c2cc3c4cc2OC2Oc5cc6c(cc51)C(CCC(=O)O)c1cc5c7cc1OC(O6)c1cc6cc(c1)Oc1cc(cc(C(=O)O)c1)Oc1cc8cc(c1)C(Oc1cc(c(cc1C5CCC(=O)O)C3CCC(=O)O)OC(O4)c1cc(cc(c1)Oc1cc(cc(C(=O)O)c1)O8)Oc1cc(cc(C(=O)O)c1)Oc1cc(cc2c1)Oc1cc(cc(C(=O)O)c1)O6)O7 (stereo not drawn)	-	-	13	101	0	22
Cc1cc(C)c(S(=O)(=O)c2ccc(Cl)cc2C)c(Cl)n1	0	0	0	0	56	0
OC(c1cc(C(F)(F)F)nc2c(C(F)(F)F)cccc12)C1CCCCN1 (stereo not drawn)	0	-	0	-	-	0
O=C1NC[C@H](c2ccccc2)OC(=O)[C@H](Cc2ccc(F)cc2)CC/C=C/C[C@H]1CC(=O)N(CCO)Cc1ccccc1	52.0	-	-	0	-	-
CCCCn1c(N)c(N(CCC(C)C)C(=O)c2ccc([N+](=O)[O-])s2)c(=O)[nH]c1=O	0	-	0	0	64	0
COc1cc2c(cc1OC)CN(c1nc(CN3CCCCC3)nc3sc4c(c13)CCCC4)CC2	0	0	0	0	0	0
Cc1cc(N/N=C/c2ccc(O)cc2O)nc(N2CCOCC2)n1	0	0	0	0	0	0
COc1ccccc1C(=O)NNC1=C(C(=O)C(F)(F)F)CCC1	67	0	0	0	0	0
Cc1cc(C)cc(NC(=O)Nc2ccc(-n3ccc(C(F)(F)F)n3)cc2)c1	0	0	0	0	0	0
O=Cc1ccc(Sc2nnc(-c3ccccc3)o2)c([N+](=O)[O-])c1	0	0	0	0	0	0
CCN1CCc2c(sc(NC(=O)c3ccc(S(=O)(=O)N(C)c4ccccc4)cc3)c2C(=O)NC)C1	57	0	0	0	0	0
Cc1cccc(NC(=O)c2nc[nH]c2C(=O)NCCCCNC(=O)c2[nH]cnc2C(=O)Nc2cccc(C)c2)c1	56	-	-	0	-	-
Cc1ccccc1Oc1ccc2c(c1)[C@@H]1C[C@H](N(C)C(=O)c3cccnc3)[C@H]([C@H](C)O)C(=O)N1CC2	0	-	-	-	-	-
CCC(=O)OCCNc1cc(Sc2nccn2C)c2nonc2c1[N+](=O)[O-]	0	0	0	0	55.2	0
CC1(Cc2cc(Cl)ccc2C(F)(F)F)C(=O)Nc2cc(-c3ccccc3Cl)ccc21 (stereo not drawn)	0	-	-	-	-	-
COCc1c(C(=O)Nc2ccc3nc(N4CCOCC4)sc3c2)oc2ccccc12	63.5	-	0	0	-	-
Cc1ccc(-c2c[n+]3c(n2-c2ccccc2)CCC3)cc1	0	0	0	0	55.0	0
Cc1cc(C(=O)N/N=C/c2c(CO)cnc(C)c2O)c2ccccc2n1	55	0	0	0	0	0
FC(F)Oc1ccc(NC(=S)NC2CCCCCCC2)cc1	0	0	0	0	0	0
COc1ccc(CCN(C)CCC(=O)Nc2cccc(C)c2)cc1OC	0	0	0	0	0	0
SMILES	H9c2 protect	p-CIP stab down	PP5 inh	GASC-1 inh	T cruzi repl	CTSL1 counter
Clc1ccc(CONc2ncnc3nonc23)c(Cl)c1	0	0	0	0	0	18.3
Cc1ccc2oc(=O)c3cc(C(=O)N4CCN(C(=O)c5ccco5)CC4)sc3c2c1	-	0	0	0	0	0
CC12CCC3C(CCC4CC(O)CCC43C)C1CC(O)C2 (stereo not drawn)	50	-	-	-	-	-
Cc1cccc(NC(=O)C2C(C(=O)O)C3C=CC2C32CC2)c1C (stereo not drawn)	0	0	0	0	0	0
CCC(c1nnnn1C(C)(C)C)N(Cc1ccco1)Cc1cc2cccc(C)c2[nH]c1=O (stereo not drawn)	0	0	0	0	0	0
CC1CCCC(C)N1CC(O)COC1CCC(C(C)(C)C)CC1 (stereo not drawn)	0	0	0	0	0	0
CC1CN(CCOCCSc2ccc(Cl)cc2)CC(C)O1 (stereo not drawn)	0	0	0	0	62	0
CCOC(=O)Cc1csc(NC(=O)Cc2ccc(Cl)cc2)n1	0	0	0	0	0	0
Cc1ccc(-c2cc(C(F)F)n3ncc(C(=O)N4CCN5CCCC5C4)c3n2)cc1 (stereo not drawn)	0	0	0	0	0	0
CCCS(=O)(=O)NC(=O)C1(C)CCCN(C(=O)c2cc(-c3cccs3)oc2C)C1 (stereo not drawn)	0	-	-	-	-	-
OC[C@@H]1CN(Cc2ccccc2)C[C@H](n2ccc3c(N4CCCC4)ncnc32)O1	0	-	-	-	-	-
